Assay results as given in ChEMBL document CHEMBL1146602, “4-Hydroxymethyl-3-aminoacridine derivatives as a new family of anticancer agents” (J Med Chem, 2003).

Key:
L1210 = test: In vitro cytotoxic against L1210 (murine leukemia) cell line.; type: functional, cell-based; conditions: Mus musculus
In short: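 L1210 mouse leukaemia cells in DMEM with 10% FCS, seeded at 10⁵ cells/mL and grown 24 h (about 3×10^5 cells/mL). Compounds added in DMSO at increasing concentrations, in duplicate, against DMSO controls. Cells counted with a Coulter counter after a further 24 h at 37 °C, 5% CO2. IC50 (50% reduction in cell number versus controls) taken from regression curves.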

[1] = Partition coefficient (logP); type: physicochemical; conditions: octanol/water
A549 = test: In vitro cytotoxicity against A549 (human lung carcinoma) cell line.; type: functional, cell-based
In short: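 Clonogenic test on A549 lung adenocarcinoma cells in F12-K with 10% FCS, plated at 200 cells/well. After 24 h, exposed 24 h to compounds at various concentrations, washed with PBS, then grown 14 days drug-free. Giemsa-stained colonies counted; survival as % of untreated controls.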

HT-29 = test: In vitro cytotoxicity against HT-29 (human colon cancer) cell line.; type: functional, cell-based
In short: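 HT29 colon adenocarcinoma cells in DMEM with 10% FCS, seeded at 5×10^4 cells/well and grown 2 days, then exposed 24 h to compounds in DMSO (DMSO controls). Cells washed with PBS and regrown 3 days drug-free. Survival read by MTT (30 min, 100 µg/well), formazan dissolved in DMSO, A540, as % of controls. IC50 taken from regression curves.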

Row | Compound | IC50 (L1210) [nM] | logP [1] | IC50 (A549) [nM] | IC50 (HT-29) [nM]
1 | CNc1ccc2cc3ccc(N(C)S(C)(=O)=O)cc3nc2c1CO | 200 | 1.56 | 300 | 1200
2 | CCOC(=O)Nc1ccc2cc3ccc4c(c3nc2c1)COC(=O)N4 | 2700 | 2 | 2200 | 11000
3 | CCOC(=O)Nc1ccc2cc3ccc4c(c3nc2c1)COCN4C(=O)OCC | 84000 | 3.12 | 19000 | > 100000
4 | CCOC(=O)Nc1ccc2cc3ccc4c(c3nc2c1)COCN4 | 80 | 2.07 | > 50 | 1300
5 | Nc1ccc2cc3ccccc3nc2c1CO | 20 | 1.77 | 5 | 25
6 | CS(=O)(=O)Nc1ccc2cc3ccc4c(c3nc2c1)COCN4 | 6200 | 0.7 | 6000 | 12000
7 | CCOC(=O)N1COCc2c1ccc1cc3ccc(NC)c(CO)c3nc21 | 1500 | 1.75 | 350 | 4200
8 | CCOC(=O)Nc1ccc2cc3ccc(NC)c(CO)c3nc2c1 | 90 | 1.97 | 30 | 350
9 | CN(C)c1ccc2cc3ccccc3nc2c1CO | 6000 | 2.2 | 13000 | 14000
10 | CN1COCc2c1ccc1cc3ccc4c(c3nc21)COC(=O)N4 | 1000 | 1.7 | 450 | 9000
11 | c1cc2cc3ccc4c(c3nc2c2c1NCOC2)COCN4 | 350 | 2.17 | 20 | 1500
12 | CN(c1ccc2cc3ccc4c(c3nc2c1)COCN4)S(C)(=O)=O | 600 | 1.54 | 1300 | 2300
13 | O=C1Nc2ccc3cc4ccccc4nc3c2CO1 | 2800 | 1.64 | 7000 | 17000
14 | CCOC(=O)Nc1ccc2cc3ccc(N)c(CO)c3nc2c1 | 10 | 1.55 | 10 | 40
15 | CNc1ccc2cc3ccc4c(c3nc2c1CO)COCN4 | 500 | 1.65 | 100 | 2000
16 | CCOC(=O)N1COCc2c1ccc1cc3ccc4c(c3nc21)COCN4C(=O)OCC | > 200000 | 2.5 | 3500 | 1000
17 | CN1COCc2c1ccc1cc3ccc(N)c(CO)c3nc21 | 650 | 1.64 | 50 | 300
18 | CNc1ccc2cc3ccc(NS(C)(=O)=O)cc3nc2c1CO | 2800 | 0.55 | 4400 | 29000
19 | CNc1ccc2cc3ccc4c(c3nc2c1CO)COCN4S(C)(=O)=O | 1600 | 1.2 | 100 | 3700
20 | CNc1ccc2cc3ccccc3nc2c1CO | 1100 | 2.1 | 1400 | 2500
